# Test results: ChEMBL document CHEMBL1126276, “Synthesis and antimalarial properties of 1-imino derivatives of 7-chloro-3-substituted-3,4-dihydro-1,9(2H,10H)-acridinediones and related structures” (J Med Chem, 1992)
# “And” between values parts separate entries of the source, which are not always exact repeats. Identical values can stand only once.
# What was measured:
# Format in all cases: functional
# Plasmodium berghei [1] = assay: Antimalarial activity in Plasmodium berghei infected mice (Mus musculus) after 160 mg/kg subcutaneous dose
# Summary of the method: (§1)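 […] in mice infected with a normal drug-sensitive P. berghei strain. Compound dissolved or suspended in sesame or peanut oil, given as a single subcutaneous dose 72 h postinfection.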
# Plasmodium berghei [2] = assay: Antimalarial activity in Plasmodium berghei infected mice (Mus musculus) after 320 mg/kg subcutaneous dose; summary of the method: as §1
# Plasmodium berghei [3] = assay: Antimalarial activity Plasmodium berghei infected mice (Mus musculus) after 640 mg/kg subcutaneous dose; summary of the method: as §1
# Plasmodium berghei [4] = assay: Antimalarial activity in Plasmodium berghei infected mice (Mus musculus) after subcutaneous 640 mg/kg dose
# Summary of the method: (§2)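 Normal drug-sensitive P. berghei strain in mice. Compound dissolved or suspended in sesame or peanut oil, given parenterally as a single subcutaneous dose 72 h postinfection.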
# Plasmodium berghei [5] = assay: (§3) Antimalarial activity in Plasmodium berghei infected mice (Mus musculus) after 80 mg/kg subcutaneous dose; summary of the method: as §1
# Plasmodium berghei [6] = assay: Antimalarial activity in Plasmodium berghei infected mice (Mus musculus) after subcutaneous 320 mg/kg dose; summary of the method: as §2
# Plasmodium berghei [7] = assay: Antimalarial activity in Plasmodium berghei infected mice (Mus musculus) after 40 mg/kg subcutaneous dose; summary of the method: as §1
# Plasmodium berghei [8] = assay: Antimalarial activity in Plasmodium berghei infected mice (Mus musculus) after 20 mg/kg subcutaneous dose; summary of the method: as §1
# Plasmodium berghei [9] = assay: Antimalarial activity in Plasmodium berghei infected mice (Mus musculus) after subcutaneous 160 mg/kg dose; summary of the method: as §2
# Plasmodium berghei [10] = assay: as §3; summary of the method: as §2; remark: listed apart in the source
SMILES,Delta mean survival time (Plasmodium berghei [1]),Delta mean survival time (Plasmodium berghei [2]),Delta mean survival time (Plasmodium berghei [3]),No. of cured mice (Plasmodium berghei [4]),Delta mean survival time (Plasmodium berghei [5]),No. of cured mice (Plasmodium berghei [6]),Delta mean survival time (Plasmodium berghei [7]),Delta mean survival time (Plasmodium berghei [8]),No. of cured mice (Plasmodium berghei [9]),No. of cured mice (Plasmodium berghei [10]),Delta mean survival time (Plasmodium berghei [3]; 640 mg/kg),No. of cured mice (Plasmodium berghei [4]; 640 mg/kg)
COc1ccc(C2C/C(=N\CCCN(C)C)c3c(n(O)c4ccc(Cl)cc4c3=O)C2)cc1 (stereo unspecified),0.7,6.5,8.4,3,0.1,–,–,–,–,–,–,–
COc1cc(C2CC(=O)c3c(n(O)c4ccc(Cl)cc4c3=O)C2)cc(OC)c1OC (stereo unspecified),1.8,2.7,7,–,1.3,–,–,–,–,–,–,–
COc1cc(C2C/C(=N\CCCN(C)C)c3c(n(O)c4ccc(Cl)cc4c3=O)C2)cc(OC)c1OC (stereo unspecified),1,4,4.3,–,–,–,–,–,–,–,–,–
Cc1ccc(C2C/C(=N\CCCN(C)C)c3c(nc4ccc(Cl)cc4c3O)C2)cc1 (stereo unspecified),6.6,6.5,9.8,2,1.4,2,0.8,–,–,–,–,–
O=C1CC(c2ccccc2)Cc2c1c(=O)c1cc(Cl)ccc1n2O (stereo unspecified),5.7,9.3,11.5,3,5.6,2,4,1.8,2,–,–,–
COc1ccc(C2CC(=O)c3c(n(O)c4ccc(Cl)cc4c3=O)C2)cc1 (stereo unspecified),1.4,4.6,5.7,–,1.2,–,0.6,0.6,–,–,–,–
Cc1ccc(C2C/C(=N\CCCN(C)C)c3c(n(O)c4ccc(Cl)cc4c3=O)C2)cc1 (stereo unspecified),3,6,1,4,1.8,2,0.2,–,–,–,–,–
O=C1CC(c2ccc(Cl)c(Cl)c2)Cc2c1c(=O)c1ccccc1n2O (stereo unspecified),5.1,7.7,12.6,2,3.1,1,–,–,–,–,–,–
CN(C)CCC/N=C1\CC(c2ccncc2)Cc2nc3ccc(Cl)cc3c(O)c21 (stereo unspecified),1.3,2.5,4.3,–,1.3,–,0.1,0.7,–,–,–,–
COCCC/N=C1\CC(c2cccc(C(F)(F)F)c2)Cc2c1c(=O)c1cc(Cl)ccc1n2O (stereo unspecified),5.1,13.8,–,5,–,3,–,–,1,1,–,–
O=C1CC(c2cccc(Br)c2)Cc2c1c(=O)c1cc(Cl)ccc1n2O (stereo unspecified),9.2,10.7,7.9,4,5.9,1,2.5,0.1,1,–,–,–
O=c1c2c(n(O)c3ccc(Cl)cc13)CC(c1ccc(Cl)c(Cl)c1)C/C2=N\CCCNCCO (stereo unspecified),9.6,11.6,–,5,7.9,4,6.6,2,3,1,–,–
O=C1CC(c2cccc(C(F)(F)F)c2)Cc2nc3ccc(Cl)cc3c(O)c21 (stereo unspecified),2.3,3.3,5.3,–,0.3,–,–,–,–,–,–,–
O=C1CC(c2ccccn2)Cc2nc3ccc(Cl)cc3c(O)c21 (stereo unspecified),2.4,7.3,4.4,–,1.1,–,–,–,–,–,–,–
CC1C(=O)c2c(nc3ccc(Cl)cc3c2O)CC1c1ccc(Cl)c(C(F)(F)F)c1 (stereo unspecified),1.5,5,5.7,2,1.1,1,0.7,0.9,1,–,–,–
CCC1/C(=N\CCCN(C)C)c2c(nc3ccc(Cl)cc3c2O)CC1c1ccc(C(F)(F)F)cc1 (stereo unspecified),–,10,–,–,5.3,2,3.3,0.3,–,–,6.7 and 10.2,4 and 3
